OX1R antag-1: antagonists of human orexin 1 receptor. CHO/OX1R cells, Fluo-8 calcium fluorescence, orexin A. inhibition, % at 5 µM. hit rate 0.43% among 330,000. AID 434989. O43613;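 active = inhibition above its plate's threshold, mean inhibition of all tested compounds on the plate plus 3 SD, cut at about 37% in these data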
Target sequence (O43613 whole entry, looked up): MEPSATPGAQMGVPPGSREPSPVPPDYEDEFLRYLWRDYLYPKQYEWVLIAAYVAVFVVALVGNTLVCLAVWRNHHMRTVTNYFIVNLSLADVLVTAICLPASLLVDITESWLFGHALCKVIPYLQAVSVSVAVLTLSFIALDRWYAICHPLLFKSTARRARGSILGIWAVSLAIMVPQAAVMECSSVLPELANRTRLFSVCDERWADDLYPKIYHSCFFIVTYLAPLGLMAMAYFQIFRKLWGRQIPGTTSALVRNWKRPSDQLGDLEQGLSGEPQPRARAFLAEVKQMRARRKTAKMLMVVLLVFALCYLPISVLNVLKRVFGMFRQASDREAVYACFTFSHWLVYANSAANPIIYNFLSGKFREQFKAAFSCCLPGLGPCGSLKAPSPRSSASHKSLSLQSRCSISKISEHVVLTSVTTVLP
OX1R antag-2: blocks the human orexin 1 receptor; O43613; OX1R-expressing cells, FRET antagonist read-out; inhibition, % at 6.6 µM; hit rate 1.8% among 330,000; AID 485270; in the data active = inhibition mostly above about 38%, no sharp cut-off; inactive = mostly below about 40%
GPR7 antagonist: antagonists of human GPR7 (neuropeptides B/W receptor 1); P48145; hit rate 1.1% among 290,000; GPR7-expressing cells, fluorescence antagonist assay; AID 1861; inhibition, % at 4.4 µM; in the data active = inhibition above about 16%, passing the limit was not always enough;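 note: cells stimulated with the agonist NPW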
CHO parental Ca: counter-screen for OX1R antagonists: effect in parental CHO cells | parental CHO-K1, ATP-induced calcium, Fluo-8 fluorescence | inhibition, % at 5.6 µM | hit rate 0.63% among 330,000 | AID 463079;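 active = inhibition above that plate's mean sample inhibition plus 3 SD, cut at about 26% in these data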
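test system = CHO parental line | reagent = ATP stimulus | measured by = intracellular calcium via Fluo-8 no-wash fluorescent dye | control set = ATP and no-ATP DMSO wells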
TAAR1 antag: antagonists of human TAAR1 | Q96RJ0 | CHO RD-HGA16 TAAR1, Fluo-8 calcium fluorescence, antagonist | inhibition, % at 3 µM | hit rate 1.5% among 360,000 | AID 624466;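 active = inhibition above a per-plate cutoff, the mean inhibition of test compounds on that plate plus 3 SD, cut at about 49% in these data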
Target sequence (Q96RJ0 whole entry, looked up): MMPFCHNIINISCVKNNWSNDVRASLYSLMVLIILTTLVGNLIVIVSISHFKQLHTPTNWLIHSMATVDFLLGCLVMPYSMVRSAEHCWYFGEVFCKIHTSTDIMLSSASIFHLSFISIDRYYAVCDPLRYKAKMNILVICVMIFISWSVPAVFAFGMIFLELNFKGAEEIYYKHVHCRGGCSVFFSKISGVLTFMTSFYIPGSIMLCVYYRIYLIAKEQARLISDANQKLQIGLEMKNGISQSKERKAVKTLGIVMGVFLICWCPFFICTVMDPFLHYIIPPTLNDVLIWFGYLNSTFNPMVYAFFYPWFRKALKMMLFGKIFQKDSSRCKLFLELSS
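System: CHO RD-HGA16 cells bearing hTAAR1. Reagent: EC80 β-phenethylamine stimulus. Schedule: seeding 17-24 h prior, 75-min 37 °C, 30-min RT dye loading. Signal: Fluo-8 intracellular calcium dye fluorescence, real-time kinetic reads. Read-out: % inhibition from peak post-agonist over basal fluorescence ratio. Benchmarks: vehicle wells and EC80 agonist wells. Replicates: n of 1.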
TAAR1 ag: human TAAR1 agonism. CHO RD-HGA16 TAAR1, Fluo-8 calcium fluorescence; vehicle wells 0%, saturating PEA agonist 100%. Q96RJ0. AID 624467. activation, % at 3 µM. hit rate 0.99% among 360,000;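 active = activation above the mean activation of all test compounds in the run plus 3 SD, cut at about 38% in these data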
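test system = CHO RD-HGA16 cells carrying human TAAR1 plus Gα16 | schedule = 17-24 h seeding, 75 min 37 °C dye, 30 min RT | compound dosing = 3 µM single concentration | control set = DMSO and PEA EC100 | replicates = n 1 | signal = Fluo-8 fluorescence, 5 s baseline then 140 s kinetic read | measure = percent activation vs PEA EC100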
TAAR1 ag conf: human TAAR1 agonism, confirmed; shares compounds with TAAR1 ag; CHO RD-HGA16 TAAR1, Fluo-8 calcium fluorescence; scaled: DMSO 0%, maximal phenethylamine 100%; activation, % at 3 µM; hit rate 82% among 2,400;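 active = activation above a cutoff set at the run's mean compound activation plus 3 SD, cut at about 39% in these data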
Ga16 ag counter: counter-screen for TAAR1 agonists: nonselective agonists in parental cells; shares compounds with TAAR1 ag; CHO-Ga16 parental, Fluo-8 calcium fluorescence; normalized to maximal ATP response, DMSO zero; activation, % at 3 µM; hit rate 50% among 2,400;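 active = activation above the run cutoff, the mean activation over all tested wells plus 3 SD, cut at about 12% in these data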
TAAR1 desens: TAAR1 response desensitization, agonist counter-screen; CHO RD-HGA16 hTAAR1, Fluo-8 calcium, beta-PEA response inhibition; AID 651951; shares compounds with TAAR1 ag; hit rate 46% among 2,400; inhibition, % at 3 µM;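 active = inhibition above the run cutoff, the mean inhibition of all test compounds plus 3 SD, cut at about 49% in these data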;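 note: beta-PEA stimulus applied at its EC80; loss of beta-PEA calcium signal after compound pretreatment read as receptor desensitization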
Ga16 nonsel ant: counter-screen for TAAR1 agonists: nonselective Ga16 antagonists; hit rate 39% among 2,400; shares compounds with TAAR1 ag; inhibition, % at 3 µM; CHO-Ga16 ATP-induced calcium, Fluo-8 fluorescence; AID 651952;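 active = inhibition above the plate's mean compound inhibition plus 3 SD, computed per plate, cut at about 22% in these data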
Each line names hits and unclear results; the compound was inactive in the other large screens (follow-up assays come after a bar, where shown). Shown are actives, neighbours in structure and some others; about 4.6% of the full set was active somewhere.

CCOC(=O)Cc1nnc(NC(=O)Nc2ccccc2)s1	TAAR1 ag 45 | TAAR1 ag conf 67 | Ga16 ag counter inactive | TAAR1 desens inactive | Ga16 nonsel ant inactive
O=C(/C=C/c1cccc(F)c1)c1ccc(N2CCOCC2)cc1	none
CCOC(=O)Cc1csc(NC(=O)CSc2nnnn2-c2ccc(CC)cc2)n1	none
Nc1nonc1-n1nnc(C(=O)N/N=C/c2ccc(Br)cc2)c1-c1ccc2c(c1)OCO2	TAAR1 antag 93, TAAR1 ag 154 | TAAR1 ag conf 150 | Ga16 ag counter 112 | TAAR1 desens 97 | Ga16 nonsel ant 81
Nc1nc(Nc2ccccc2)nc2ccccc12	TAAR1 antag 91, TAAR1 ag 103 | TAAR1 ag conf 95 | Ga16 ag counter inactive | TAAR1 desens 100 | Ga16 nonsel ant inactive
Cc1c(=O)n(OCc2ccccn2)c2ccccc2[n+]1[O-]	none
CCCCn1c(N)c(N(CC(C)C)C(=O)c2cc(C)nc3ccccc23)c(=O)[nH]c1=O	none (no result: GPR7 antagonist)
NC(Cc1ccc(F)cc1)c1csc(Nc2ccc(C(F)(F)F)cn2)n1 (centres undefined)	TAAR1 ag 74 (no result: OX1R antag-1, OX1R antag-2, GPR7 antagonist, CHO parental Ca) | TAAR1 ag conf 49 | Ga16 ag counter 27 | TAAR1 desens inactive | Ga16 nonsel ant 35
CN(C)CCCN(C(=O)c1ccc(S(=O)(=O)N(C)C2CCCCC2)cc1)c1nc2ccc(F)cc2s1	TAAR1 ag 47 | TAAR1 ag conf 49 | Ga16 ag counter 22 | TAAR1 desens 49 | Ga16 nonsel ant 32
O=C(O)c1cccc(-n2sc3ccccc3c2=O)c1	none (no result: GPR7 antagonist)
N#Cc1ccccc1Sc1ccccc1C(=O)OCC(=O)NC1CCS(=O)(=O)C1 (centres undefined)	none
COc1ccc(/C=C2\SC(=S)N(N3C(=O)CCC3=O)C2=O)cc1O	none
CCN1CCN(S(=O)(=O)c2ccc(Cl)c(C(=O)N(C)Cc3cccc(OC)c3)c2)CC1	none (no result: GPR7 antagonist)
CCCCCCCCN1C(=O)[C@@H](CC(=O)NCCc2ccccc2OC)C[C@@]2(C(=O)OC)C1=C[C@H](C(C)(C)C)O[C@@H]2C	TAAR1 ag 75 (no result: OX1R antag-1, OX1R antag-2, GPR7 antagonist, CHO parental Ca) | TAAR1 ag conf 85 | Ga16 ag counter inactive | TAAR1 desens 52 | Ga16 nonsel ant inactive
COc1ccccc1CCNC(=O)C(=O)NCC1OCCN1S(=O)(=O)c1ccc(C)cc1 (centres undefined)	TAAR1 ag 63 | TAAR1 ag conf 76 | Ga16 ag counter inactive | TAAR1 desens 58 | Ga16 nonsel ant inactive
O=S(=O)(c1ccc(Cl)cc1)n1cccn1	none
CCn1ncc([N+](=O)[O-])c1C(=O)N1CCc2ccccc2C1	TAAR1 ag 42 | TAAR1 ag conf inactive | Ga16 ag counter inactive | TAAR1 desens inactive | Ga16 nonsel ant inactive
COC(=O)CSc1nc2sccc2c(=O)n1-c1ccccc1	none
CCn1c(C)nc2cc(C(N)=O)ccc21	none
COc1cc(C(=O)CCN2CCC(c3ccccc3)C2)cc(OC)c1OC (centres undefined)	TAAR1 antag 86, TAAR1 ag 92 | TAAR1 ag conf 105 | Ga16 ag counter inactive | TAAR1 desens 96 | Ga16 nonsel ant inactive
CCOc1ccccc1OCCCOc1ccc([N+](=O)[O-])cc1Cl	none
CC(C)c1nnc(NC(=O)CC23CC4CC(CC(C4)C2)C3)s1	none
Cc1cc(C)nc(OC(C(=O)O)C(OCCc2ccccc2)(c2ccccc2)c2ccccc2)n1 (centres undefined)	TAAR1 ag 99 | TAAR1 ag conf 126 | Ga16 ag counter 85 | TAAR1 desens inactive | Ga16 nonsel ant inactive
Cc1ccc(S(=O)(=O)N2[C@@H](c3ccc(Cl)c(Cl)c3)C(C(=O)O)=C[C@H]2CC2CCCC2)cc1	none (no result: GPR7 antagonist)
N/C(=N\c1nc2ccccc2o1)NC(=O)c1ccccc1	none
CCOC(=O)[C@]12CCC=C1N(Cc1ccco1)C(=O)[C@H](CC(=O)NCCc1ccccc1OC)C2	TAAR1 ag 62 (no result: OX1R antag-1, OX1R antag-2, GPR7 antagonist, CHO parental Ca) | TAAR1 ag conf 69 | Ga16 ag counter inactive | TAAR1 desens inactive | Ga16 nonsel ant inactive
COC(=O)c1sc(NC(=S)NC(=O)c2ccccc2C)nc1C	TAAR1 ag 43 | TAAR1 ag conf 83 | Ga16 ag counter 54 | TAAR1 desens 61 | Ga16 nonsel ant 34
O=c1[nH]nc(-c2ccc(NCCCO)c([N+](=O)[O-])c2)c2ccccc12	none
COc1ccccc1CCNC(=O)C(=O)NCC1OCCN1S(=O)(=O)c1ccc([N+](=O)[O-])cc1 (centres undefined)	TAAR1 ag 46 | TAAR1 ag conf 73 | Ga16 ag counter inactive | TAAR1 desens inactive | Ga16 nonsel ant inactive
CCCOc1ccccc1C(=O)Nc1ccc(S(=O)(=O)N2CCN(C)CC2)cc1	none
COC(=O)c1ccc(CNC(=O)c2ccc(OC)c(S(=O)(=O)NC3CCCC3)c2)cc1	none (no result: GPR7 antagonist)
Cc1ccc(Cn2ccsc2=NC(=O)COC(=O)C(C)C)cc1	none
C[C@H](O)[C@@H]1CN2CCc3c([nH]c4c(-c5ccccc5)cccc34)[C@@H]2C[C@@H]1N(C)C(=S)NCCc1ccccc1	TAAR1 antag 61, TAAR1 ag 85 (no result: OX1R antag-1, OX1R antag-2, GPR7 antagonist, CHO parental Ca) | TAAR1 ag conf inactive | Ga16 ag counter inactive | TAAR1 desens inactive | Ga16 nonsel ant inactive
Fc1ccc(Nc2nc(NCc3ccco3)c3ccccc3n2)cc1	TAAR1 ag 70 | TAAR1 ag conf 40 | Ga16 ag counter 23 | TAAR1 desens 49 | Ga16 nonsel ant 39
c1ccc2c(CC3=NCCN3)cccc2c1	TAAR1 antag 74, TAAR1 ag 97 | TAAR1 ag conf 95 | Ga16 ag counter inactive | TAAR1 desens 90 | Ga16 nonsel ant inactive
Cc1ccccc1CCNC(=O)Cn1nc(C)c2c(C)n(-c3ccccc3)nc2c1=O	TAAR1 ag 50 | TAAR1 ag conf 53 | Ga16 ag counter inactive | TAAR1 desens inactive | Ga16 nonsel ant inactive

Bioassay records deposited in PubChem BioAssay by The Scripps Research Institute Molecular Screening Center.
